Laboratory results from ChEMBL document CHEMBL1145471, “Small molecule regulators of autophagy identified by an image-based high-throughput screen” (Proc Natl Acad Sci U S A, 2007).
Where a SMILES comes first, the peptide text is derived from it. [ ]: non-standard residue; d: D form. Nle = CCCC[C@H](N)C(=O)O

What was measured:
Format in all cases: functional
H4 [1] = assay: Increase in light chain 3-GFP+ autophagosome vesicle number per cell in human H4 cells at 7.3 uM after 24 hrs by high throughput fluorescence microscopy relative to control
How it was run: (§1)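 H4 cells stably expressing LC3-GFP, kept in DMEM/10% FBS at 37°C, 5% CO2, were seeded in 96-well plates and exposed to compound for 24 h. Cells were then fixed in 4% paraformaldehyde and stained with 3 μg/ml DAPI. Automated fluorescence microscopy scored the number, size and intensity of LC3-GFP spots. Values are percent of DMSO wells, in triplicate, mean ± SD. Rapamycin served as positive control.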

H4 [2] = assay: Increase in light chain 3-GFP+ autophagosome vesicle area per cell in human H4 cells at 7.3 uM after 24 hrs by high throughput fluorescence microscopy relative to control
How it was run: (§2)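 H4 cells stably expressing LC3-GFP, seeded in 96-well plates and exposed to compound for 24 h; fixed in 4% paraformaldehyde, nuclei stained with 3 μg/ml DAPI. Automated fluorescence microscopy scored number, size and intensity of LC3-GFP spots; values expressed relative to DMSO-treated wells, rapamycin positive control. Triplicate wells, mean ± SD; experiments repeated three times.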

H4 [3] = assay: Increase in light chain 3-GFP+ autophagosome vesicle intensity per cell in human H4 cells at 7.3 uM after 24 hrs by high throughput fluorescence microscopy relative to control; how it was run: as §2
H4 [4] = assay: Decrease in FYVE-RFP+ vesicle intensity per cell in human H4 cells after 2 hrs relative to control; design: concentration or dose not given beside the values
How it was run: (§3)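 H4 cells stably expressing FYVE-RFP (H4-FYVE), grown in DMEM with 10% FBS, penicillin/streptomycin and 2 mM L-glutamine at 37°C, 5% CO2, seeded in 96-well plates and exposed to compound. Fixed in 4% paraformaldehyde, nuclei stained with 3 μg/ml DAPI, FYVE-RFP+ vesicles quantified by high-throughput fluorescence microscopy against DMSO control. Triplicate wells, mean ± SD.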

H4 [5] = assay: Decrease in FYVE-RFP+ vesicle intensity per cell in human H4 cells after 4 hrs relative to control; design: concentration or dose not given beside the values; how it was run: as §3
H4 [6] = assay: Decrease in FYVE-RFP+ vesicle intensity per cell in human H4 cells after 8 hrs relative to control; design: concentration or dose not given beside the values; how it was run: as §3
H4 [7] = assay: Increase in long-lived protein degradation in human H4 cells after 1 hr relative to control; design: concentration or dose not given beside the values
H4 [8] = assay: Increase in long-lived protein degradation in human H4 cells after 2 hrs relative to control; design: concentration or dose not given beside the values
H4 [9] = assay: Increase in long-lived protein degradation in human H4 cells after 4 hrs relative to control; design: concentration or dose not given beside the values
H4 [10] = assay: Increase in long-lived protein degradation in human H4 cells after 24 hrs relative to control; design: concentration or dose not given beside the values
H4 [11] = assay: Induction of light chain 3-GFP level in human H4 cells at 7.3 uM after 24 hrs by high throughput fluorescence microscopy relative to control; how it was run: as §1
H4 [12] = assay: Increase in light chain 3-GFP+ autophagosome vesicle number per cell in human H4 cells at 6.3 uM after 24 hrs by high throughput fluorescence microscopy relative to control; how it was run: as §1
H4 [13] = assay: Increase in light chain 3-GFP+ autophagosome vesicle area per cell in human H4 cells at 6.3 uM after 24 hrs by high throughput fluorescence microscopy relative to control; how it was run: as §2
H4 [14] = assay: Increase in light chain 3-GFP+ autophagosome vesicle intensity per cell in human H4 cells at 6.3 uM after 24 hrs by high throughput fluorescence microscopy relative to control; how it was run: as §2
H4 [15] = assay: Effect on FYVE-RFP+ vesicle intensity per cell in human H4 cells after 2 hrs relative to control; design: concentration or dose not given beside the values; how it was run: as §3
H4 [16] = assay: Effect on FYVE-RFP+ vesicle intensity per cell in human H4 cells after 4 hrs relative to control; design: concentration or dose not given beside the values; how it was run: as §3
H4 [17] = assay: Effect on FYVE-RFP+ vesicle intensity per cell in human H4 cells after 8 hrs relative to control; design: concentration or dose not given beside the values; how it was run: as §3
H4 [18] = assay: Induction of light chain 3-GFP level in human H4 cells at 6.3 uM after 24 hrs by high throughput fluorescence microscopy relative to control; how it was run: as §1
H4 [19] = assay: Increase in light chain 3-GFP+ autophagosome vesicle area per cell in human H4 cells at 5.4 uM after 24 hrs by high throughput fluorescence microscopy relative to control; how it was run: as §2
H4 [20] = assay: Increase in light chain 3-GFP+ autophagosome vesicle intensity per cell in human H4 cells at 5.4 uM after 24 hrs by high throughput fluorescence microscopy relative to control; how it was run: as §2
H4 [21] = assay: Increase in light chain 3-GFP+ autophagosome vesicle number per cell in human H4 cells at 5.4 uM after 24 hrs by high throughput fluorescence microscopy relative to control; how it was run: as §1
H4 [22] = assay: Induction of light chain 3-GFP level in human H4 cells at 5.4 uM after 24 hrs by high throughput fluorescence microscopy relative to control; how it was run: as §1
H4 [23] = assay: Increase in light chain 3-GFP+ autophagosome vesicle number per cell in human H4 cells at 6.5 uM after 24 hrs by high throughput fluorescence microscopy relative to control; how it was run: as §1
H4 [24] = assay: Increase in light chain 3-GFP+ autophagosome vesicle area per cell in human H4 cells at 6.5 uM after 24 hrs by high throughput fluorescence microscopy relative to control; how it was run: as §2
H4 [25] = assay: Increase in light chain 3-GFP+ autophagosome vesicle intensity per cell in human H4 cells at 6.5 uM after 24 hrs by high throughput fluorescence microscopy relative to control; how it was run: as §2
H4 [26] = assay: Induction of light chain 3-GFP level in human H4 cells at 6.5 uM after 24 hrs by high throughput fluorescence microscopy relative to control; how it was run: as §1
H4 [27] = assay: Induction of light chain 3-GFP level in human H4 cells at 6.0 uM after 24 hrs by high throughput fluorescence microscopy relative to control; how it was run: as §1
H4 [28] = assay: Increase in light chain 3-GFP+ autophagosome vesicle area per cell in human H4 cells at 6.0 uM after 24 hrs by high throughput fluorescence microscopy relative to control; how it was run: as §2
H4 [29] = assay: Increase in light chain 3-GFP+ autophagosome vesicle intensity per cell in human H4 cells at 6.0 uM after 24 hrs by high throughput fluorescence microscopy relative to control; how it was run: as §2
H4 [30] = assay: Increase in light chain 3-GFP+ autophagosome vesicle number per cell in human H4 cells at 6.0 uM after 24 hrs by high throughput fluorescence microscopy relative to control; how it was run: as §1
H4 [31] = assay: Increase in light chain 3-GFP+ autophagosome vesicle number per cell in human H4 cells at 4.3 uM after 24 hrs by high throughput fluorescence microscopy relative to control
How it was run: (§4)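 H4 cells stably expressing LC3-GFP were grown in DMEM with 10% FBS and 2 mM L-glutamine at 37°C, 5% CO2. They were exposed to each compound for 24 h, with DMSO as negative and rapamycin as positive control. Cells were then fixed in 4% paraformaldehyde and stained with 3 μg/ml DAPI. High-throughput fluorescence imaging scored LC3-GFP spot number, size and intensity, expressed relative to DMSO. Mean ± SD of triplicates; experiments repeated three times.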

H4 [32] = assay: Increase in light chain 3-GFP+ autophagosome vesicle area per cell in human H4 cells at 4.3 uM after 24 hrs by high throughput fluorescence microscopy relative to control
How it was run: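 H4 cells stably expressing LC3-GFP, seeded in 96-well plates and exposed to compound for 24 h; screening concentrations were 3–12 μM, with rapamycin 0.22 μM and bafilomycin A1 0.40 μM. Cells fixed in 4% paraformaldehyde and stained with 3 μg/ml DAPI. Number, size and intensity of LC3-GFP spots measured by high-throughput fluorescence microscopy and expressed as percent of DMSO-treated wells. Rapamycin was the positive control. Triplicate wells, mean ± SD; experiments repeated three times.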

H4 [33] = assay: Increase in light chain 3-GFP+ autophagosome vesicle intensity per cell in human H4 cells at 4.3 uM after 24 hrs by high throughput fluorescence microscopy relative to control; how it was run: as §4
H4 [34] = assay: Induction of light chain 3-GFP level in human H4 cells at 4.3 uM after 24 hrs by high throughput fluorescence microscopy relative to control
How it was run: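 H4 cells stably expressing LC3-GFP, grown in DMEM with 10% FBS, penicillin/streptomycin and 2 mM L-glutamine at 37°C, 5% CO2. Cells were seeded in 96-well plates and exposed to library compounds at 3–12 μM for 24 h, then fixed in 4% paraformaldehyde and stained with 3 μg/ml DAPI. LC3-GFP spot number, size and intensity were measured by high-throughput fluorescence microscopy and expressed relative to DMSO. Triplicates, mean ± SD.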

Compound | Activity (H4 [4]) [%] | Activity (H4 [5]) [%] | Activity (H4 [6]) [%] | Activity (H4 [7]) [%] | Activity (H4 [8]) [%] | Activity (H4 [9]) [%] | Activity (H4 [10]) [%] | Activity (H4 [15]) [%] | Activity (H4 [16]) [%] | Activity (H4 [17]) [%] | other results
CC(C)(c1ccc(OCC2CO2)cc1)c1ccc(OCC2CO2)cc1 (stereo unspecified) | 44.65 | 53.06 | 58.53 | 96.5 | 84.65 | 95.85 | 91.78 |  |  |  | Activity (H4 [1]): 156.58%; Activity (H4 [2]): 175.52%; Activity (H4 [3]): 182.11%; Activity (H4 [11]): 132.48%
CCCNC(=O)[C@H]1O[C@@H]1C(=O)N[C@H](C(=O)N1CCC[C@H]1C(=O)OC)[C@@H](C)CC |  |  |  | 115.2 | 110.18 | 81 | 89.11 | 65.94 | 79.82 | 86.43 | Activity (H4 [12]): 197.44%; Activity (H4 [13]): 239.2%; Activity (H4 [14]): 272.48%; Activity (H4 [18]): 132.2%
N#Cc1cc2c(OCC(O)CN3CCN(C(c4ccccc4)c4ccccc4)CC3)cccc2[nH]1 (stereo unspecified) |  |  |  | 90.63 | 108.53 | 101.77 | 90.03 | 65.87 | 59.79 | 72.4 | Activity (H4 [19]): 275.43%; Activity (H4 [20]): 329.96%; Activity (H4 [21]): 224.74%; Activity (H4 [22]): 94.7%
CCCC[C@@H](C=O)NC(=O)[C@H](CC(C)C)NC(=O)[C@H](CC(C)C)NC(C)=O (Ac-Leu-Leu-[Nle]-aldehyde) |  |  |  | 124.56 | 104.95 | 91.35 | 95.45 | 72.86 | 84.85 | 88.42 | Activity (H4 [23]): 277.88%; Activity (H4 [24]): 362.79%; Activity (H4 [25]): 495.29%; Activity (H4 [26]): 96.31%
CCOC(=O)[C@H]1O[C@@H]1C(=O)N[C@@H](CC(C)C)C(=O)NCCC(C)C [ALOXISTATIN] | 48.31 | 53.97 | 39.61 | 84.82 | 76.35 | 79.98 | 91.33 |  |  |  | Activity (H4 [1]): 169.98%; Activity (H4 [2]): 195.1%; Activity (H4 [3]): 244.88%; Activity (H4 [11]): 119.19%
CC1(C)C(C=C(Cl)Cl)C1C(=O)OC(C#N)c1cccc(Oc2ccccc2)c1 (stereo not drawn) [ALPHA-CYPERMETHRIN] | 33.75 | 29.13 | 58.22 | 94.75 | 95.28 | 98.36 | 103.75 |  |  |  | Activity (H4 [27]): 97.45%; Activity (H4 [28]): 200.12%; Activity (H4 [29]): 208.14%; Activity (H4 [30]): 174.74%
COc1ccc2c(c[n+](C)c3c4cc5c(cc4ccc23)OCO5)c1OC.[Cl-] [CHELERYTHRINE CHLORIDE] | 30.83 | 22.01 | 33.84 | 101.43 | 100.4 | 108.72 | 106.48 |  |  |  | Activity (H4 [23]): 195.46%; Activity (H4 [24]): 229.91%; Activity (H4 [25]): 213.88%; Activity (H4 [26]): 110.26%
COc1cc([C@@H]2c3cc4c(cc3[C@@H](O[C@@H]3O[C@@H]5CO[C@@H](C)O[C@H]5[C@H](O)[C@H]3O)[C@H]3COC(=O)[C@H]23)OCO4)cc(OC)c1O [ETOPOSIDE] |  |  |  |  |  |  |  |  |  |  | Activity (H4 [31]): 275.6%; Activity (H4 [32]): 306.93%; Activity (H4 [33]): 335.9%; Activity (H4 [34]): 48.17%
CC1(C)[C@@H](O)C[C@H]2[C@](C)(O)[C@@H]3CC[C@@H]4[C@@H](O)[C@@]3(C[C@@H](O)[C@@]21O)C[C@@]4(C)O [GRAYANOTOXIN III] | 45.44 | 39.37 | 39.83 | 95.81 | 96.23 | 90.49 | 91.03 |  |  |  | Activity (H4 [27]): 129.36%; Activity (H4 [28]): 154.31%; Activity (H4 [29]): 210.65%; Activity (H4 [30]): 130.17%
C/C1=C/C(=O)O[C@@H]2C[C@@H](CC[C@H](C)/C=C\CC1)O[C@@](O)([C@@H]1CSC(=O)N1)C2 [LATRUNCULIN B] |  |  |  |  |  |  |  |  |  |  | Activity (H4 [12]): 263.28%; Activity (H4 [13]): 334.83%; Activity (H4 [14]): 723.64%; Activity (H4 [18]): 27.55%
